Reference: PMC4689628 (Organic & biomolecular chemistry, 2016)

How the values were obtained:
pentameric MLL1 complex [1] = target: T1, pentameric MLL1 complex (Homo sapiens, UniProt Q03164); assay: FL-NAH fluorescence polarization saturation binding, pentameric complex
MLL1 SET domain [2] = target: T2, MLL1 SET domain (Homo sapiens, UniProt Q03164); assay: saturation-transfer difference; format: binding; conditions: Supplementary Figure 2
MLL1 SET domain [3] = target: T2, MLL1 SET domain; assay: FL-NAH fluorescence polarization saturation binding, isolated SET domain; conditions: SET Only
Outline: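 The isolated MLL1 SET domain was titrated in increasing concentrations against 50 nM fluorescein-azaadenosylhomocysteine probe. Buffer was 20 mM Tris pH 8.0, 0.01% Triton X-100, 5 mM DTT. Incubation was 30 min at ambient temperature. FP was read at ex 485/em 528 nm. Kd and ΔFPmax came from nonlinear least-squares single-site saturation fit of ΔFP. Mean ± SD, three independent experiments.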

MLL1 SET domain [4] = target: T2, MLL1 SET domain; assay: differential static light scattering; format: binding; conditions: Supplementary Figure 3
[5] = target: T3, trimeric MLL1 complex (MLL1, RbBP5 and WDR5) (Homo sapiens, UniProt Q03164); assay: FL-NAH fluorescence polarization saturation binding, trimeric complex
tetrameric MLL1 complex [6] = target: T4, tetrameric MLL1 complex (Homo sapiens, UniProt Q03164); assay: FL-NAH fluorescence polarization saturation binding, tetrameric complex
T4 sequence (Q03164 3829-3945): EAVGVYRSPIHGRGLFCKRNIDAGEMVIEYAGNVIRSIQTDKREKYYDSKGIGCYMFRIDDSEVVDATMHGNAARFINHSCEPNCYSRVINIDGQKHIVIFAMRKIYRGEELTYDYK
T4 sequence (Q15291 whole entry, further chain): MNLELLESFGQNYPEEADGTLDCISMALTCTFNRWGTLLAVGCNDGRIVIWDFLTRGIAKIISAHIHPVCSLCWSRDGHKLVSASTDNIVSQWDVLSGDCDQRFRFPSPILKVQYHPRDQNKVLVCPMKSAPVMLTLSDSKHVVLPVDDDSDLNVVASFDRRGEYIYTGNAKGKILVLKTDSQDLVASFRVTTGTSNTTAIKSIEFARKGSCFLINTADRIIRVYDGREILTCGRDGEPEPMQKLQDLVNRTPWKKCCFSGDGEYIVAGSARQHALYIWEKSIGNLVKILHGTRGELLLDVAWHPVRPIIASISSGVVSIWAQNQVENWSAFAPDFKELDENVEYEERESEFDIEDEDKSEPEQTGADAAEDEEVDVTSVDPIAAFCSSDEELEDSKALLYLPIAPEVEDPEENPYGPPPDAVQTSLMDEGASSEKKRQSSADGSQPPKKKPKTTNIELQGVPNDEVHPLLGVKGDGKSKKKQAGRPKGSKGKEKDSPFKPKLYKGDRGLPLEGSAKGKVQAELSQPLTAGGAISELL
T4 sequence (Q9UBL3 whole entry, further chain): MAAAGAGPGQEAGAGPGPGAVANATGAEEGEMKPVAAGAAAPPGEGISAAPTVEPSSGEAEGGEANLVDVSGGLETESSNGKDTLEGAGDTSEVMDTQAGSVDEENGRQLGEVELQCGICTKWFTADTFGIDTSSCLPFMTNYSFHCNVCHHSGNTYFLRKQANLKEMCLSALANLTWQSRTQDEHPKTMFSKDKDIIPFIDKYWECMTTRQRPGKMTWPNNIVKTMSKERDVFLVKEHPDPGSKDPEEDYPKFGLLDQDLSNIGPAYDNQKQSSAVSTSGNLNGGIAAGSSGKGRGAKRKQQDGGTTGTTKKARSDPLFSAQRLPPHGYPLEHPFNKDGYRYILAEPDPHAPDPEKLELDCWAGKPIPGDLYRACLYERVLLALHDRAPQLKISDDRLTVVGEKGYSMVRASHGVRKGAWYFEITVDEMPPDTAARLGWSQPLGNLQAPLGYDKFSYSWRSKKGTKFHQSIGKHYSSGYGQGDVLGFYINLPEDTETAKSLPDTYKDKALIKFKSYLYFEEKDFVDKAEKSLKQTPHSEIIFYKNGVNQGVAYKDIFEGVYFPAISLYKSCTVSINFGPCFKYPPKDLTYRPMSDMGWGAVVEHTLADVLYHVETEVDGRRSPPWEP

[7] = target: T3, trimeric MLL1 complex (MLL1, RbBP5 and WDR5); assay: FL-NAH displacement FP assay, trimeric complex; format: binding; conditions: for Hill Slope: Trimeric complex, FL-NAH displacement curve
pentameric MLL1 complex [8] = target: T1, pentameric MLL1 complex; assay: FL-NAH displacement FP assay, pentameric complex; format: binding; conditions: for Hill Slope: Pentameric complex, FL-NAH displacement curve
tetrameric MLL1 complex [9] = target: T4, tetrameric MLL1 complex; assay: FL-NAH displacement FP assay, tetrameric complex; format: binding; conditions: for Hill Slope: Tetrameric complex, FL-NAH displacement curve
Outline: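 The tetrameric MLL1 complex was diluted to its own Kd (probe) concentration. It was then incubated 30 min at ambient temperature with 50 nM fluorescein-azaadenosylhomocysteine probe and increasing concentrations of test compound. Buffer was 20 mM Tris pH 8.0, 0.01% Triton X-100, 5 mM DTT. FP was read at ex 485/em 528 nm, in mP. Kdisp and Hill coefficient came from nonlinear least-squares sigmoidal fit. Mean ± SD, ≥3 independent experiments.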

MLL1 SET domain [10] = target: T2, MLL1 SET domain; assay: FL-NAH displacement FP assay, isolated SET domain; format: binding; conditions: for Hill Slope: SET Only, FL-NAH displacement curve
[11] = polarization expressed in mP (methods)

T2 sequence (Q03164 3829-3945 limits assumed): as the sequence (Q03164 3829-3945) above

Hill Slope [7]	Hill Slope (pentameric MLL1 complex [8])	increase in potency of FL-NAH displacement, pentameric complex relative to the isolated SET domain (pentameric MLL1 complex [8]; pentameric vs isolated SET domain) [fold]	Hill Slope (tetrameric MLL1 complex [9])	Hill Slope (MLL1 SET domain [10])	IC50 [7] [nM]	IC50 (pentameric MLL1 complex [8]) [nM]	IC50 (tetrameric MLL1 complex [9]) [nM]	IC50 (MLL1 SET domain [10]) [nM]	SMILES	Kd (pentameric MLL1 complex [1]; 50 nM FL-NAH, FP after 30 min) [nM]	ΔFPmax (pentameric MLL1 complex [1]; [11])	binding to MLL1 SET domain alone by STD NMR (MLL1 SET domain [2])	Kd (MLL1 SET domain [3]; 50 nM FL-NAH, FP after 30 min) [nM]	ΔFPmax (MLL1 SET domain [3]; [11])	binding to MLL1 SET domain alone by differential static light scattering (MLL1 SET domain [4])	Kd ([5]; 50 nM FL-NAH, FP after 30 min) [nM]	ΔFPmax [5, 11]	Kd (tetrameric MLL1 complex [6]; 50 nM FL-NAH, FP after 30 min) [nM]	ΔFPmax (tetrameric MLL1 complex [6]; [11])
–	–	–	–	–	–	–	–	–	Nc1ncnc2c1ncn2[C@@H]1O[C@H](CN(CC[C@H](N)C(=O)O)Cc2cn(CCNC(=O)c3ccc4c(c3)C(=O)OC43c4ccc(O)cc4Oc4cc(O)ccc43)nn2)[C@@H](O)[C@H]1O [FL-NAH, fluorescein linked with N-adenosylhomocysteine]	200 ± 30	270 ± 20	confirmed	1000 ± 100	240 ± 3	confirmed	7000 ± 3000	260 ± 40	1400 ± 400	300 ± 30
−1.5 ± 0.3	−1.4 ± 0.3	20	−1.9 ± 0.1	−0.9 ± 0.2	–	–	–	–	Nc1ncnc2c1ncn2[C@@H]1O[C@H](CSCC[C@H](N)C(=O)O)[C@@H](O)[C@H]1O [SAH]	–	–	–	–	–	–	–	–	–	–
−1.6 ± 0.4	−1.6 ± 0.3	–	−1.7 ± 0.2	−1.2 ± 0.1	7000 ± 1000	1000 ± 200	1000 ± 100	14000 ± 2000	C[S+](CC[C@H](N)C(=O)[O-])C[C@H]1O[C@@H](n2cnc3c(N)ncnc32)[C@H](O)[C@@H]1O (stereo partly shown) [SAM, S-adenosylmethionine]	–	–	–	–	–	–	–	–	–	–
−1.1 ± 0.3	−1.1 ± 0.3	–	−1.2 ± 0.1	−0.9 ± 0.1	10000 ± 2500	500 ± 100	2000 ± 200	9000 ± 200	Nc1ncnc2c1ncn2[C@@H]1O[C@H](C[C@@H](N)CC[C@H](N)C(=O)O)[C@@H](O)[C@H]1O [Sinefungin, sinefungin]	–	–	–	–	–	–	–	–	–	–
